Laboratory results from ChEMBL document CHEMBL1800027, “Imidazolopiperazines: hit to lead optimization of new antimalarial agents” (J Med Chem, 2011).
Blank lines part the entries; values can stand above or below the compound they belong to.

Columns and labels:
[1] = Cytotoxicity against Cricetulus griseus CHO cells; type: cell-based; conditions: chinese hamster, read-out: TC50 (the source's name)
Plasmodium berghei [2] = assay: Antimalarial activity against GFP-tagged Plasmodium berghei ANKA infected in NMRI mouse assessed as mouse survival at 30 mg/kg, po QD administered 24 hrs post infection for 3 days measured on day 30 post infection; type: functional
[3] = AUC (0 to infinity) in male BALB/c mouse at 5 mg/kg, iv by LC/MS/MS analysis; type: ADME, organism-based; parameters: time infinity, dose 5 mg/kg, route intravenous; conditions: plasma
Summary of the method: (§1)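 Male Balb/c mice, n = 3 per group, dosed iv via lateral tail vein at 5 mg/kg and 2 mL/kg. Vehicle 2.5 mg/mL in 75% PEG300/25% DSW, filtered. Six serial retro-orbital blood samples up to 24 h, heparinized plasma. Plasma extracted with acetonitrile/methanol (3:1) plus internal standard for LC/MS/MS (positive ESI, MRM). Noncompartmental analysis.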

Plasmodium berghei [4] = assay: Antimalarial activity against GFP-tagged Plasmodium berghei ANKA infected in NMRI mouse assessed as mouse survival at 30 mg/kg, po administered as single dose 24 hrs post infection measured 72 hrs post infection
[5] = Selectivity index, ratio TC50 for human HuH7 cells to IC50 for Plasmodium falciparum; type: functional, Huh-7
Plasmodium berghei [6] = assay: Antimalarial activity against GFP-tagged Plasmodium berghei ANKA infected in NMRI mouse assessed as reduction in parasitemia at 30 mg/kg, po administered as single dose 24 hrs post infection measured 72 hrs post infection; type: functional; parameters: scale not given: the % may be the effect or the level left
[7] = Half-life in male BALB/c mouse at 5 mg/kg, iv by LC/MS/MS analysis; type: ADME, organism-based; parameters: dose 5 mg/kg, route intravenous; conditions: in vivo; summary of the method: as §1
Plasmodium falciparum [8] = assay: Antimalarial activity against Plasmodium falciparum 3D7 infected in human erythrocytes assessed as decrease in parasitemia after 72 hrs; type: functional, organism-based; conditions: 3D7, 72 h
[9] = Cytotoxicity against human 293T cells; type: cell-based; conditions: HEK-293T cells, read-out: TC50 (the source's name)
[10] = Selectivity index, ratio TC50 for human Hep2 cells to IC50 for Plasmodium falciparum; type: functional, HEp-2
[11] = Tmax in male BALB/c mouse at 20 mg/kg, po by LC/MS/MS analysis; type: ADME, organism-based; parameters: dose 20 mg/kg, route oral; conditions: in vivo
Summary of the method: (§2)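 Male Balb/c mice, n = 3 per group, given 20 mg/kg orally at 8 mL/kg. Vehicle 2.5 mg/mL in 75% PEG300/25% DSW, filtered. Six serial retro-orbital blood samples up to 24 h, heparinized plasma. Plasma extracted with acetonitrile/methanol (3:1) plus internal standard; LC/MS/MS quantitation by positive ESI MRM. Noncompartmental analysis; values normalized to 30 mg/kg. F = (AUCpo·dose iv)/(AUCiv·dose po).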

[12] = Volume of distribution in male BALB/c mouse at 5 mg/kg, iv by LC/MS/MS analysis; type: ADME, organism-based; parameters: dose 5 mg/kg, route intravenous; conditions: in vivo; summary of the method: as §1
[13] = Selectivity index, ratio TC50 for mouse BAF3 cells to IC50 for Plasmodium falciparum; type: functional
[14] = Ratio of drug level in blood to plasma of female CD1 mouse; type: ADME; conditions: blood and plasma
in vitro [15] = conditions: human, microsomes
in vitro [16] = conditions: mouse, microsomes
[17] = Cytotoxicity against human Hep2 cells; type: cell-based; conditions: HEp-2 cells, read-out: TC50 (the source's name)
Salmonella typhimurium = assay: Genotoxicity in Salmonella Typhimurium by Ames test; type: toxicity, organism-based; conditions: salmonella enterica subsp. enterica serovar typhimurium
Cytochrome P450 3A4 = Cytochrome P450 3A4 (Homo sapiens, UniProt P08684); assay: Inhibition of CYP 3A4; type: ADME
Cytochrome P450 3A4, sequence (P08684 whole entry): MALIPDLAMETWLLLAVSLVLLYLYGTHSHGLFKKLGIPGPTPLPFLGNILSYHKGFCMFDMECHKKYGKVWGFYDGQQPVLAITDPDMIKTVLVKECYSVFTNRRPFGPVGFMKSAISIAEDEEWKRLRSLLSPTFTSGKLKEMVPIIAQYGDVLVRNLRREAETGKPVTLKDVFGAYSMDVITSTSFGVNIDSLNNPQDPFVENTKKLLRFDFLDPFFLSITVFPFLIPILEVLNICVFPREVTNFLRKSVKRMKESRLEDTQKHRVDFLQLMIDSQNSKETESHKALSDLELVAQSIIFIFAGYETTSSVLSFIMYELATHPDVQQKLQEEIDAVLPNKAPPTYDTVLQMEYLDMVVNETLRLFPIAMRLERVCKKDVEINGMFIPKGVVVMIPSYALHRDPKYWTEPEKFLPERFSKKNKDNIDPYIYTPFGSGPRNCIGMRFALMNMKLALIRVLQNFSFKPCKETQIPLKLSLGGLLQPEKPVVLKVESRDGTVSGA

[18] = Clearance in male BALB/c mouse at 5 mg/kg, iv by LC/MS/MS analysis; type: ADME, organism-based; parameters: dose 5 mg/kg, route intravenous; conditions: in vivo; summary of the method: as §1
Cytochrome P450 1A2 = target: T1, Cytochrome P450 1A2 (Homo sapiens, UniProt P05177); assay: Inhibition of CYP 1A2; type: ADME
T1 sequence (P05177 whole entry): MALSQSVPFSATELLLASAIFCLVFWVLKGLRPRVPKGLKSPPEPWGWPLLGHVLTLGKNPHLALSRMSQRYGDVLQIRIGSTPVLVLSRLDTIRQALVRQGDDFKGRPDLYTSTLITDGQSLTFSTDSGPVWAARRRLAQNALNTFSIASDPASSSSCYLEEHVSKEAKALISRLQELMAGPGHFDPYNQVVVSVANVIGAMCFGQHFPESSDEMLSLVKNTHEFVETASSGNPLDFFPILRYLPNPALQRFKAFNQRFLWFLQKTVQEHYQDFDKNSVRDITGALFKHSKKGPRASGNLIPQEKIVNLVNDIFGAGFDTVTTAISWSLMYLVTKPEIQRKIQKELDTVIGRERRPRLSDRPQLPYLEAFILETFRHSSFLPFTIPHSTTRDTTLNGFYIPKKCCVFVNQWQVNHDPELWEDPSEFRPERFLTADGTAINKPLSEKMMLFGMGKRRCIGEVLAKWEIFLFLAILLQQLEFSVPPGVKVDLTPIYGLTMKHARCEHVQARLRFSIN

in vitro [19] = conditions: human, Caco-2
[20] = Genotoxicity in micronucleus assessed as arrest at cytokinesis stage by micronucleus assay
[21] = Ratio of drug level in blood to plasma of male BALB/c mouse; type: ADME; conditions: blood and plasma
[22] = Oral bioavailability in male BALB/c mouse at 20 mg/kg by LC/MS/MS analysis; type: ADME, organism-based; conditions: in vivo; summary of the method: as §2
[23] = Selectivity index, ratio TC50 for human 293T cells to IC50 for Plasmodium falciparum; type: functional
[24] = Selectivity index, ratio TC50 for human HeLa cells to IC50 for Plasmodium falciparum; type: functional
Cytochrome P450 2C9 = Cytochrome P450 2C9 (Homo sapiens, UniProt P11712); assay: Inhibition of CYP 2C9; type: ADME
Cytochrome P450 2C9, sequence (P11712 whole entry): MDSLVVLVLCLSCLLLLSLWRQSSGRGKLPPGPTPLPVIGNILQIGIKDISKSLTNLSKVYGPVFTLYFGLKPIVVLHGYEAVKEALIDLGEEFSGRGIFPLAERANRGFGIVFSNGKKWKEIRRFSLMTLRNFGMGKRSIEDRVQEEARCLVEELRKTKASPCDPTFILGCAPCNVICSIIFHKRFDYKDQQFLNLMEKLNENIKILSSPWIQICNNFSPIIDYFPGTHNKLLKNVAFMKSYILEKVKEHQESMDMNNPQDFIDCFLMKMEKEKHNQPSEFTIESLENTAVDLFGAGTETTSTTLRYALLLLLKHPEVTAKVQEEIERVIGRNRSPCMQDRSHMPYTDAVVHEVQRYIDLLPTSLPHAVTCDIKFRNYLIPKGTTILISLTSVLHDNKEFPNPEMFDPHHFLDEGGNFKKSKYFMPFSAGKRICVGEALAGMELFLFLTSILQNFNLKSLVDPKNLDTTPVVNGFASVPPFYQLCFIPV

[25] = pampa
[26] = Selectivity index, ratio TC50 for CHO cells to IC50 for Plasmodium falciparum; type: functional
Mus musculus [27] = assay: Cmax in male BALB/c mouse at 20 mg/kg, po by LC/MS/MS analysis; type: ADME, organism-based; parameters: dose 20 mg/kg, route oral; conditions: in vivo; summary of the method: as §2
[28] = target: Voltage-gated inwardly rectifying potassium channel KCNH2 (Homo sapiens, UniProt Q12809)
Voltage-gated inwardly rectifying potassium channel KCNH2, sequence (Q12809 whole entry): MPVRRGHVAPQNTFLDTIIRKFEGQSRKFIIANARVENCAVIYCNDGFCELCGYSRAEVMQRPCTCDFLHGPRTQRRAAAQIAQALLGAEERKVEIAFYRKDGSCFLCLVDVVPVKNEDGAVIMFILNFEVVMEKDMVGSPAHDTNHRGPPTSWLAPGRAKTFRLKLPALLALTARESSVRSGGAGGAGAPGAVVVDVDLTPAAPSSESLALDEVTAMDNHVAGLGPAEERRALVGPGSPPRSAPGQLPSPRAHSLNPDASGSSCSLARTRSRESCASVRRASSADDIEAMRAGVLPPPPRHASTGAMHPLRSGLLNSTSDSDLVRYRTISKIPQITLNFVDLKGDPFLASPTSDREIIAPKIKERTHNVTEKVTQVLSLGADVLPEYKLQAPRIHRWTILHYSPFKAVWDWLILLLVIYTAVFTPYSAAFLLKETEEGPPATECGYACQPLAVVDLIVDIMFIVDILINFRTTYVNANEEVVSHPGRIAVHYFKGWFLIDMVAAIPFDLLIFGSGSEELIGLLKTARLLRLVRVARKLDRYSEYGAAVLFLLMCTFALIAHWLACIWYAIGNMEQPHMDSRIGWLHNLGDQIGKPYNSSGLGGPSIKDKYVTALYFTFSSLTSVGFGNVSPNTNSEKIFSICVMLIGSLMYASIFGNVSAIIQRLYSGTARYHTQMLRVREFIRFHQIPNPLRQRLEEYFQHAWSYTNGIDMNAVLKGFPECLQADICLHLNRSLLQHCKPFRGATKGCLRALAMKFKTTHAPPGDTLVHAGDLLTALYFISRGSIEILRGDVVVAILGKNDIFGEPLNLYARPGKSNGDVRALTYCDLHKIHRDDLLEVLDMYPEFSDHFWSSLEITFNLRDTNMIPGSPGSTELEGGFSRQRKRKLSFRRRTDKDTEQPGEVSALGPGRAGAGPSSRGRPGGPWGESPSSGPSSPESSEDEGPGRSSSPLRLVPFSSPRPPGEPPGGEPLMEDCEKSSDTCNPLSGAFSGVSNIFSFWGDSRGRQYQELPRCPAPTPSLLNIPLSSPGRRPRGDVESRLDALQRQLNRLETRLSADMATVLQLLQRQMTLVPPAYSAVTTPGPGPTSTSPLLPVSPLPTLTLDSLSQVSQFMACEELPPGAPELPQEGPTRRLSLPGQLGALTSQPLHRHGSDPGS

Mus musculus [29] = assay: AUC (0 to infinity) in male BALB/c mouse at 20 mg/kg, po by LC/MS/MS analysis; type: ADME, organism-based, Plasma; parameters: time infinity, dose 20 mg/kg, route oral; conditions: in vivo; summary of the method: as §2
[30] = Half life in male BALB/c mouse at 20 mg/kg, po by LC/MS/MS analysis; type: ADME, organism-based; parameters: dose 20 mg/kg, route oral; conditions: in vivo; summary of the method: as §2
Plasmodium berghei [31] = assay: Antimalarial activity against GFP-tagged Plasmodium berghei ANKA infected in NMRI mouse assessed as mouse survival at 100 mg/kg, po administered as single dose 24 hrs post infection measured on day 30 post infection
[32] = Cytotoxicity against human HuH7 cells; type: cell-based; conditions: Huh-7 cells, read-out: TC50 (the source's name)
in vitro [33] = conditions: human, Caco-2; remark: listed apart in the source
in vitro [34] = conditions: rat, microsomes
Cytochrome P450 2D6 = Cytochrome P450 2D6 (Homo sapiens, UniProt P10635); assay: Inhibition of CYP 2D6; type: ADME
Cytochrome P450 2D6, sequence (P10635 whole entry): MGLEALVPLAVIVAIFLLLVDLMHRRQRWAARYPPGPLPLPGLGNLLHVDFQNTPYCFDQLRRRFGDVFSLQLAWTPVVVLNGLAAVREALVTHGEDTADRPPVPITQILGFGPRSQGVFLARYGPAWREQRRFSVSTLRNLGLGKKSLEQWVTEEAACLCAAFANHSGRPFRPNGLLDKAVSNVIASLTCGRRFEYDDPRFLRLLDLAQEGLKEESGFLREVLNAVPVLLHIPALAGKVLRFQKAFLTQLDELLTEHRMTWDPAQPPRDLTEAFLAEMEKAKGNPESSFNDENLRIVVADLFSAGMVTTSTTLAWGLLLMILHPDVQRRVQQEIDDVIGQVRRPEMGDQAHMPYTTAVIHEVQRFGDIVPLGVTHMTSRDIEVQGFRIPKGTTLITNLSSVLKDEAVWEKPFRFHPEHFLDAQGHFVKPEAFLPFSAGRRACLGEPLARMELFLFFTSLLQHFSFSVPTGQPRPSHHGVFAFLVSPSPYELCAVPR

[35] = Cytotoxicity against human HeLa cells; type: cell-based; conditions: read-out: TC50 (the source's name)
Cytochrome P450 2C19 = Cytochrome P450 2C19 (Homo sapiens, UniProt P33261); assay: Inhibition of CYP 2C19; type: ADME
Cytochrome P450 2C19, sequence (P33261 whole entry): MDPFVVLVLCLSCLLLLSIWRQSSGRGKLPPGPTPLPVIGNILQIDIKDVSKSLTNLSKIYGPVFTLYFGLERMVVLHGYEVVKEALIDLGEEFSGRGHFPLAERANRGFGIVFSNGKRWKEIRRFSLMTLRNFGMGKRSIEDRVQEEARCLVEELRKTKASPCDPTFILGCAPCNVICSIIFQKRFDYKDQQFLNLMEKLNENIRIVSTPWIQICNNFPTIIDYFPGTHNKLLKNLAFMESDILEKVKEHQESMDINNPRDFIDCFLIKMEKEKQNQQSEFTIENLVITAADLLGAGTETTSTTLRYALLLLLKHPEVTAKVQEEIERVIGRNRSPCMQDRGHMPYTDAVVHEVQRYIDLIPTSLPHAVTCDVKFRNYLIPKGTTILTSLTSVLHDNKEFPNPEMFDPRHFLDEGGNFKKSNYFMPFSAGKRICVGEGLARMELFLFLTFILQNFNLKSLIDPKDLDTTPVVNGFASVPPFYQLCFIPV

[36] = Cytotoxicity against mouse BAF3 cells; type: cell-based; conditions: read-out: TC50 (the source's name)
Plasmodium falciparum [37] = assay: Antimalarial activity against Plasmodium falciparum W2 infected in human erythrocytes assessed as decrease in parasitemia after 72 hrs; type: functional, organism-based; conditions: W2, 72 h
[38] = Cmax in po dosed mouse; type: ADME, organism-based; parameters: route oral; conditions: in vivo
[39] = Aqueous solubility of the compound at pH 6.8; type: physicochemical; conditions: buffer

Structure (SMILES): CC(C)(N)C(=O)N1CCn2c(nc(-c3ccc(F)cc3)c2Nc2ccc(F)c(F)c2)C1
CC50 [1]: > 12 µM | Survival (Plasmodium berghei [2]): 17.7 days | AUC(0-inf) [3]: 7 µM·h | Survival (Plasmodium berghei [4]): 7.7 days | Selectivity Index [5]: >100 | Activity (Plasmodium berghei [6]): 99.4% | half-life [7]: 7.7 h | IC50 (Plasmodium falciparum [8]): 0.044 µM | CC50 [9]: > 12 µM | Selectivity Index [10]: >100 | Tmax [11]: 1.67 h | Vd [12]: 14 L/kg | Selectivity Index [13]: >100 | blood plasma ratio [14]: > 1 | hepatic extraction ratio (in vitro [15]): 0.39 | hepatic extraction ratio (in vitro [16]): 0.17 | CC50 [17]: > 12 µM | Activity (Salmonella typhimurium): Non-toxic | IC50 (Cytochrome P450 3A4): > 8.9 µM | clearance [18]: 27.7 mL/min/kg | IC50 (Cytochrome P450 1A2): > 8.9 µM | Papp B→A (in vitro [19]): 1.03 ×10⁻⁶ cm/s | Activity [20]: Non-toxic | blood plasma ratio [21]: > 1 | bioavailability [22]: 76% | Selectivity Index [23]: >100 | Selectivity Index [24]: >100 | IC50 (Cytochrome P450 2C9): > 8.9 µM | permeability [25]: 86% | Selectivity Index [26]: >100 | Cmax (Mus musculus [27]): 1940 nM | IC50 [28]: 4.8 µM | AUC (Mus musculus [29]): 31.758 µM·h | half-life [30]: 7.7 h | Survival (Plasmodium berghei [31]): 17 days | CC50 [32]: > 12 µM | Papp A→B (in vitro [33]): 0.14 ×10⁻⁶ cm/s | hepatic extraction ratio (in vitro [34]): 0.12 | IC50 (Cytochrome P450 2D6): > 8.9 µM | CC50 [35]: > 12 µM | IC50 (Cytochrome P450 2C19): > 8.9 µM | CC50 [36]: > 12 µM | IC50 (Plasmodium falciparum [37]): 0.036 µM

IC50 (Plasmodium falciparum [8]): 0.063 µM | Cmax [38]: 320 nM | IC50 (Cytochrome P450 3A4): > 10 µM | IC50 (Cytochrome P450 1A2): > 10 µM | IC50 (Cytochrome P450 2C9): > 10 µM | IC50 (Cytochrome P450 2D6): > 10 µM | IC50 (Cytochrome P450 2C19): > 10 µM | solubility [39]: > 175 µM | IC50 (Plasmodium falciparum [37]): 0.097 µM
Structure (SMILES): NCC(=O)N1CCn2c(nc(-c3ccccc3)c2Nc2ccc3c(c2)OCO3)C1
Selectivity Index [5]: >20 | Selectivity Index [24]: >20 | IC50 [28]: 19 µM | CC50 [32]: > 10 µM
